This note sets out measurements from ChEMBL document CHEMBL3525935, “Inhibition of P-glycoprotein leads to improved oral bioavailability of compound K, an anticancer metabolite of red ginseng extract produced by gut microflora” (Drug Metab Dispos, 2012).

Series [1] in a line: Efflux ratio of permeability from basolateral to apical side over apical to basolateral side in human Caco2 cells. As to conditions: Caco-2.
A short description of series [2]: Permeability across apical to basolateral side in human Caco2 cells. The conditions noted are these: Caco-2.
Series [3] has as its system MDR1. The series is described as follows: Permeability across apical to basolateral side in MDCK2-MDR1 cells at 2 uM. It counts as ADME, cell-based, Canis lupus familiaris, MDCK-II. As to conditions: dog, MDCK-MDR1; read-out: permeability. In short, it runs like this:
(§1)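 Monolayers of Caco-2 (TC7; TEER >445 Ω/cm² for quality control), parental MDCKII, or MDR1-MDCKII cells. Bidirectional transport of 2 μM substrate in HBSS, pH 7.4 on both sides. Outputs were Pa-b, Pb-a and efflux ratio Pb-a/Pa-b, plus mass-balance recovery. Intracellular amount was measured at the end of transport and normalised to lysate protein (BCA). Three independent experiments.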

The subject of series [4] is MDR1. The series can be described thus: Efflux ratio of permeability from basolateral to apical side over apical to basolateral side in MDCK2-MDR1 cells at 2 uM. It counts as ADME, cell-based, Canis lupus familiaris. The conditions noted are these: dog, MDCK-MDR1. In short, it runs like this: as §1
A further series relates to LM1. The series can be described thus: Cytotoxicity against mouse LM1 cells assessed as cell growth inhibition upto 100 uM after 48 hrs by MTT assay. It counts as functional, cell-based. The method in brief: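 LM1 cells, a metastatic line derived from A/J mice, grown in DMEM with 10% FBS, 2 mM glutamine, penicillin/streptomycin and 1% nonessential amino acids. Seeded at 5×10^3 cells/well in 96-well plates, fed daily, and used 2–3 days after seeding.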
(In general: Formazan colour is commonly taken as a measure of viable cells.)

The nature of series [5]: Drug uptake in human Caco2 cells assessed as intracellular level measured per mg of protein at 2 uM in presence of 50 uM verapamil P-gp inhibitor. As to conditions: caco-2, 2 µM. Format: ADME, cell-based. In short, it runs like this: (§2)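 Caco-2 (TC7) monolayers, 2 μM substrate transported in HBSS at pH 7.4. Cyclosporine A (20 μM) or verapamil (50 μM) was added to the apical side. Intracellular amount was measured at the end of transport and normalised to lysate protein (BCA), in nmol/mg. Three independent experiments.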

Series [6] is described as follows: Drug uptake in human Caco2 cells assessed as intracellular level measured per mg of protein at 2 uM. The conditions noted are these: caco-2, 2 µM. Format: ADME, cell-based. The method in brief: as §1
Series [7] can be described thus: Permeability across apical to basolateral side in human Caco2 cells at 2 uM. It counts as ADME, cell-based. The conditions noted are these: Caco-2, read-out: permeability. In short, it runs like this:
as §1

Series [8] in a line: Drug uptake in human Caco2 cells assessed as intracellular level measured per mg of protein at 2 uM in presence of 20 uM cyclosporine A P-gp inhibitor. The conditions noted are these: caco-2, 2 µM. Format: ADME, cell-based. In short, it runs like this:
as §2

Series [9] in a line: Permeability across apical to basolateral side in MDCK2 cells at 2 uM. Format: ADME, cell-based, Canis lupus familiaris, MDCK-II. As to conditions: dog, MDCK; read-out: permeability. In short, it runs like this:
as §1

The nature of series [10]: Permeability across basolateral to apical side in MDCK2 cells at 2 uM. The conditions noted are these: dog, MDCK; read-out: permeability. Format: ADME, cell-based, Canis lupus familiaris, MDCK-II. In short, it runs like this:
as §1

The nature of series [11]: Efflux ratio of permeability from basolateral to apical side over apical to basolateral side in MDCK2 cells at 2 uM. Format: ADME, cell-based, Canis lupus familiaris, MDCK-II. The conditions noted are these: dog, MDCK. The method in brief:
as §1

Series [12] can be described thus: Drug uptake in MDCK2 cells assessed as intracellular level measured per mg of protein at 2 uM. Format: ADME, cell-based, Canis lupus familiaris. The conditions noted are these: dog, mdck-ii. In short, it runs like this:
as §1

The test system of series [13] is MDR1. The series can be described thus: Permeability across basolateral to apical side in MDCK2-MDR1 cells at 2 uM. It counts as ADME, cell-based, Canis lupus familiaris, MDCK-II. The conditions noted are these: dog, MDCK-MDR1; read-out: permeability. In short, it runs like this:
as §1

A short description of series [14]: Drug uptake in MDCK2-MDR1 cells assessed as intracellular level measured per mg of protein at 2 uM. Format: ADME, cell-based, Canis lupus familiaris. As to conditions: dog, mdck-ii. The method in brief: as §1
The nature of series [15]: Tmax in wildtype FVB mouse at 10 mg/kg, po. It counts as ADME, organism-based. On the set-up: dose 10 mg/kg, route oral. As to conditions: in vivo. The method in brief:
(§3)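 Male mice aged 6–10 weeks, MDR1a/b knockout or wild-type FVB, fasted overnight. Single 10 mg/kg gavage dose in an oral suspending vehicle. Ten timed tail-snip blood samples (20–25 μl) were taken under isoflurane. Blood levels were measured by UPLC-MS; the standard curve spanned 19.5 nM–10 μM, with LLOQ 9.8 nM. Five mice per group; mean ± S.D.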

Series [16] can be described thus: Cmax in wildtype FVB mouse at 10 mg/kg, po. As to conditions: in vivo. It counts as ADME, organism-based. Also noted: dose 10 mg/kg, route oral. The method in brief:
as §3

Series [17] can be described thus: Drug elimination rate in wildtype FVB mouse at 10 mg/kg, po. It counts as ADME, organism-based. On the set-up: dose 10 mg/kg, route oral. The conditions noted are these: in vivo. The method in brief:
as §3

Series [18] is described as follows: Half life in wildtype FVB mouse at 10 mg/kg, po. Format: ADME, organism-based. On the set-up: dose 10 mg/kg, route oral. The conditions noted are these: in vivo. The method in brief:
as §3

A short description of series [19]: Mean residence time (infinity) in wildtype FVB mouse at 10 mg/kg, po. Format: ADME, organism-based. On the set-up: dose 10 mg/kg, route oral. The conditions noted are these: in vivo. The method in brief: as §3
Series [20] can be described thus: AUC (0 to time) in wildtype FVB mouse at 10 mg/kg, po. On the set-up: dose 10 mg/kg, route oral. It counts as ADME, organism-based. As to conditions: plasma. The method in brief: as §3
Series [21] can be described thus: AUC (0 to infinity) in wildtype FVB mouse at 10 mg/kg, po. Also noted: time infinity, dose 10 mg/kg, route oral. The conditions noted are these: plasma. It counts as ADME, organism-based. The method in brief: as §3
The nature of series [22]: Tmax in MDR1a/b(-/-) FVB mouse at 10 mg/kg, po. It counts as ADME, organism-based. On the set-up: dose 10 mg/kg, route oral. The conditions noted are these: in vivo. The method in brief:
as §3

A short description of series [23]: Cmax in MDR1a/b(-/-) FVB mouse at 10 mg/kg, po. Format: ADME, organism-based. As to conditions: in vivo. On the set-up: dose 10 mg/kg, route oral. The method in brief:
as §3

Series [24] in a line: Drug elimination rate in MDR1a/b(-/-) FVB mouse at 10 mg/kg, po. Also noted: dose 10 mg/kg, route oral. The conditions noted are these: in vivo. Format: ADME, organism-based. In short, it runs like this:
as §3

Series [25] in a line: Half life in MDR1a/b(-/-) FVB mouse at 10 mg/kg, po. Format: ADME, organism-based. Also noted: dose 10 mg/kg, route oral. As to conditions: in vivo. In short, it runs like this: as §3
Series [26] in a line: Mean residence time (infinity) in MDR1a/b(-/-) FVB mouse at 10 mg/kg, po. Format: ADME, organism-based. Also noted: dose 10 mg/kg, route oral. As to conditions: in vivo. The method in brief: as §3
A short description of series [27]: AUC (0 to time) in MDR1a/b(-/-) FVB mouse at 10 mg/kg, po. It counts as ADME, organism-based. On the set-up: dose 10 mg/kg, route oral. As to conditions: plasma. In short, it runs like this: as §3
A short description of series [28]: AUC (0 to infinity) in MDR1a/b(-/-) FVB mouse at 10 mg/kg, po. Format: ADME, organism-based. Also noted: time infinity, dose 10 mg/kg, route oral. As to conditions: plasma. In short, it runs like this:
as §3

Series [29] in a line: Oral bioavailability in rat. It counts as ADME, organism-based. The conditions noted are these: in vivo.
A short description of series [30]: Cytotoxicity against mouse LM1 cells assessed as cell growth inhibition after 48 hrs by MTT assay. It counts as functional, cell-based. As to conditions: LM1, 48 h.
A short description of series [31]: Drug recovery in human Caco2 cells at 2 uM. Format: ADME, cell-based. As to conditions: Caco-2, read-out: Drug recovery. In short, it runs like this:
as §1

Series [32] is described as follows: Drug recovery in MDCK2 cells at 2 uM. The conditions noted are these: dog, MDCK; read-out: Drug recovery. Format: ADME, cell-based, Canis lupus familiaris, MDCK-II. The method in brief:
as §1

Series [33] relates to MDR1. The series is described as follows: Drug recovery in MDCK2-MDR1 cells at 2 uM. As to conditions: dog, MDCK-MDR1; read-out: Drug recovery. Format: ADME, cell-based, Canis lupus familiaris, MDCK-II. The method in brief:
as §1

The nature of series [34]: Permeability across basolateral to apical side in human Caco2 cells at 2 uM. It counts as ADME, cell-based. The conditions noted are these: Caco-2, read-out: permeability. The method in brief:
as §1

Series [35] is described as follows: Efflux ratio of permeability from basolateral to apical side over apical to basolateral side in human Caco2 cells at 2 uM. It counts as ADME, cell-based. The conditions noted are these: Caco-2. In short, it runs like this: as §1

pIC50: −log10 of the molar value. Calls of active or inactive are those of the source. The calls are words filed in the database; no cut-off is given here.

As for `C[C@H]1O[C@@H](O[C@H]2[C@@H](O)C[C@H](O[C@H]3[C@@H](O)C[C@H](O[C@H]4CC[C@@]5(C)[C@H](CC[C@@H]6[C@@H]5C[C@@H](O)[C@]5(C)[C@@H](C7=CC(=O)OC7)CC[C@]65O)C4)O[C@@H]3C)O[C@@H]2C)C[C@H](O)[C@@H]1O` [DIGOXIN], the efflux ratio – broadly, the permeability from basolateral to apical divided by that in the opposite direction, in the common usage – in series [1] was determined as 21. In [2], this compound gave a Papp A→B of 1.48 ×10⁻⁶ cm/s. Also, the Papp A→B at 2 µM in the series with MDR1 [3] turned out to be 0.298 ×10⁻⁶ cm/s. Besides, the efflux ratio at 2 µM with MDR1 [4] turned out to be 64.

In the case of `CC(C)=CCC[C@](C)(O[C@@H]1O[C@H](CO)[C@@H](O)[C@H](O)[C@H]1O)[C@H]1CC[C@]2(C)[C@@H]1[C@H](O)C[C@@H]1[C@@]3(C)CC[C@H](O[C@@H]4O[C@H](CO)[C@@H](O)[C@H](O)[C@H]4O)C(C)(C)[C@@H]3CC[C@]12C`, the “growth inhibition (GI)” value in the series on LM1 was “inactive”.

As to `CC(C)=CCC[C@](C)(O[C@@H]1O[C@H](CO)[C@@H](O)[C@H](O)[C@H]1O)[C@H]1CC[C@]2(C)[C@@H]1[C@H](O)C[C@@H]1[C@@]3(C)CC[C@H](O)C(C)(C)[C@@H]3CC[C@]12C`, the Drug uptake in [5] turned out to be 0.5 nmol/mg; in series [6] it was 0.01 nmol/mg; in [8], 0.15 nmol/mg; in series [12] it was 0.27 nmol/mg; in series [14], 0.08 nmol/mg. Further, the Papp A→B at 2 µM in series [7] was found to be 1.16 ×10⁻⁶ cm/s; in series [9], 0.58 ×10⁻⁶ cm/s; with MDR1 [3] it was 1.84 ×10⁻⁶ cm/s. Besides, the Papp B→A at 2 µM turned out to be 1.13 ×10⁻⁶ cm/s in [10], 33.6 ×10⁻⁶ cm/s with MDR1 [13] and 31 ×10⁻⁶ cm/s in [34]. In addition, the values for the efflux ratio at 2 µM (in [11]; in the series with MDR1 [4]; in series [35]) were 1.8, 18.2 and 26.6, respectively. For the same compound, the time of peak concentration (Tmax) (as a rule, the time from dosing to the highest level) is 2.8 h in series [15] and 5.6 h in series [22]. Besides, the Cmax (usually the maximum level reached in the sampled fluid or tissue) in series [16] came to 130 nM; in series [23] it was 530 nM. Moreover, the k el was 3.61e-05 s⁻¹ in series [17] and 1.11e-05 s⁻¹ in [24]. Besides, the half-life (as a rule, how long it takes for the measured level to halve) in series [18] was 5.87 h; in series [25], 18.7 h. The MRT inf (in general, a mean duration of stay, worked out from the concentration-time curve) turned out to be 7.82 h in series [19] and 30.7 h in series [26]. The results for the area under the curve (AUC) in series [20] and in series [27] were 0.66 µM·h and 7.7 µM·h, respectively. Besides, the AUC(0-inf) – broadly, the area under the concentration-time curve extrapolated to infinity – in series [21] was 0.75 µM·h; in [28], 17.6 µM·h. Further, the bioavailability – broadly, dose-corrected exposure relative to a reference, in per cent – in [29] came to 5%. Further, the pIC50 (in general, the IC50 on a negative log10 scale, so that one unit is a factor of ten) in series [30] was 4.73. Further, the recovery at 2 µM (in series [31]; in series [32]; in the series with MDR1 [33]) was 85% each time.
